Converted amounts (≈) assume the structure as drawn.
How the values were obtained:
Canis familiaris [1] = assay: Cardiovascular activity in dog assessed as increase in mean […] pressure at 3 mg to 5 mg/kg, iv by dose escalation study; format: functional, Canis lupus familiaris
Outline: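 Anesthetized mongrel dogs on sodium pentobarbital, mechanically ventilated, with left ventricular and arterial pressure transducers and ECG. Four dogs received 6 min iv infusions at escalating 0.3, 1, 3 and 5 mg/kg, 30 min apart; four control dogs received vehicle on the same schedule. Mean arterial pressure and dP/dt were recorded; plasma was sampled after each infusion.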

[2] = target: T1, Substance-K receptor (Homo sapiens) (UniProt P21452); assay: Inhibition of ligand binding in neurokinin 2 receptor; set-up: scale not given: the % may be the effect or the level left
T1 sequence (whole entry): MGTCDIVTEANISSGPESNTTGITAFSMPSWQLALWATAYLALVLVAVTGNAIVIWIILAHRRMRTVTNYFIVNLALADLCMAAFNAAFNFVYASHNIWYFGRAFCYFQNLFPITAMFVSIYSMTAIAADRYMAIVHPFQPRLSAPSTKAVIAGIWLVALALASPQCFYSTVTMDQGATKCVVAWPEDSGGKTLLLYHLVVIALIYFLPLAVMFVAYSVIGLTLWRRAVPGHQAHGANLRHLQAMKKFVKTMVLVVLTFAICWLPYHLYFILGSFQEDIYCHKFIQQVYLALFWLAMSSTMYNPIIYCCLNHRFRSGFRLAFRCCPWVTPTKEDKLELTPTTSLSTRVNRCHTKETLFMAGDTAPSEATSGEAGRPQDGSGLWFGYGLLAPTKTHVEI
Outline: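 Screened at 10^-7 and 10^-5 M for binding inhibition, then taken to a dose–response on the human neurokinin 2 receptor. IC50 is based on two experiments.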

Canis familiaris [3] = assay: Effect on respiratory function in spontaneously breathing mongrel dog assessed as change in intrapleural pressure at 5 mg/kg after intravenous infusion for 6 mins (RVb= -21.2+/-26.5 %); format: functional, Canis lupus familiaris
Canis familiaris [4] = assay: Effect on respiratory function in spontaneously breathing mongrel dog assessed as change in intrapleural pressure at 5 mg/kg after intravenous infusion for 30 mins (RVb= -90.8+/-103 %); format: functional, Canis lupus familiaris
Canis familiaris [5] = assay: Effect on respiratory function in spontaneously breathing mongrel dog assessed as change in peak expiratory flow at 5 mg/kg after intravenous infusion for 6 mins (RVb= 3.6+/-3.7 %); format: functional, Canis lupus familiaris
Rattus norvegicus [6] = assay: Effect on acute renal function in rat assessed as change in osmolality in urine per 100 gm body weight at 30 mg/kg, po (RVb= 325+/-1.9 mg/dl); format: functional
Canis familiaris [7] = assay: Effect on respiratory function in spontaneously breathing mongrel dog assessed as change in peak expiratory flow at 5 mg/kg after intravenous infusion for 30 mins (RVb= -3.3+/-6.4 %); format: functional, Canis lupus familiaris
Canis familiaris [8] = assay: Effect on respiratory function in spontaneously breathing mongrel dog assessed as change in airway resistance at 5 mg/kg after intravenous infusion for 30 mins (RVb= 20.2+/-12.3 %); format: functional, Canis lupus familiaris
Canis familiaris [9] = assay: Effect on respiratory function in spontaneously breathing mongrel dog assessed as change in heart rate at 5 mg/kg after intravenous infusion for 15 mins (RVb= -2.3+/-1.7 %); format: functional, Canis lupus familiaris
Canis familiaris [10] = assay: Effect on respiratory function in spontaneously breathing mongrel dog assessed as change in heart rate at 5 mg/kg after intravenous infusion for 30 mins (RVb= -0.9+/-3.8 %); format: functional, Canis lupus familiaris
[11] = Plasma concentration in spontaneously breathing dog at 5 mg/kg, iv after 30 mins; format: ADME, organism-based, Canis lupus familiaris; set-up: dose 5 mg/kg, route intravenous
Outline: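 Spontaneously breathing, barbiturate-anesthetized mongrel dogs (n = 4) infused iv at 5.0 mg/kg over 6 min. Total pooled plasma concentrations taken at 6, 15, 30 and 60 min.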

[12] = target: T2, Corticotropin-releasing factor receptor 1 (Rattus norvegicus, UniProt P35353); assay: Displacement of [125I]Tyro-rat/human CRF from CRF1 receptor in rat cortical membrane by gamma counting; format: cell membranes
T2 sequence (P35353 whole entry): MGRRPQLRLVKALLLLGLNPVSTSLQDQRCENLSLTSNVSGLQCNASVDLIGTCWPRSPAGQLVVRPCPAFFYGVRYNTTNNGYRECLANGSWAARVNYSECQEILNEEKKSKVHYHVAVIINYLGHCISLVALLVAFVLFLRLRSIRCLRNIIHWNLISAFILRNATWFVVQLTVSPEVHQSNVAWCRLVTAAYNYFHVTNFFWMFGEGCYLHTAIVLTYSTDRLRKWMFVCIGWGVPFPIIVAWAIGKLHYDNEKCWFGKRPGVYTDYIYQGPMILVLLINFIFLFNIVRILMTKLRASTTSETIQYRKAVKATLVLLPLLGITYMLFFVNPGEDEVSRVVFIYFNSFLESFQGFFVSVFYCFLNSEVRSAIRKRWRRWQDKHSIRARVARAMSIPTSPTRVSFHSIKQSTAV
Outline: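 Binding to CRF receptors in rat cortical homogenate.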

[13] = Aqueous solubility at pH 7.4; format: physicochemical; conditions: aqueous medium
Outline: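 Solubility measured in water at pH 7.4.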

Rattus norvegicus [14] = assay: Anxiolytic activity in rat assessed as decrease in latency to exit dark chamber at 3 mg/kg, po by defensive withdrawal test relative to untreated control; format: functional; set-up: scale not given: the % may be the effect or the level left
Outline: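 Rat defensive withdrawal: latency to leave the dark chamber and explore the open field, maximum 900 s. Dosed orally in 0.25% Methocel 60 min before testing; n = 8 per dose, mean ± SEM. Analysed by Kruskal–Wallis followed by Mann–Whitney U against vehicle.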

Rattus norvegicus [15] = assay: Ex vivo receptor occupancy of CRF receptor in rat brain at 30 mg/kg, po by [125I]sauvagine binding and autoradiography relative to control; format: functional
Outline: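 Rats were given 0.3, 1, 3, 10 or 30 mg/kg po in 0.25% Methocel 60 min before sacrifice. Brains were removed, sectioned and frozen at −80 °C. Ex vivo CRF receptor binding gave occupancy relative to vehicle-treated rats, reported as mean ± SEM.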

Rattus norvegicus [16] = assay: Toxicity in rat assessed as time spent on rotarod at 3 mg/kg, po after 1 hr by rotarod test; format: organism-based; set-up: dose 3 mg/kg, route oral; conditions: in vivo
Outline: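 Rats, n = 8 per dose, dosed po in 0.25% Methocel 1 h before testing, at 0, 1.0, 3.0, 10, 30 and 100 mg/kg. Read-out is time on rotorod (s), mean ± SEM, compared with the vehicle (zero-dose) group.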

[17] = Volume of distribution at steady state in rat at 1 mg/kg, iv and 5 mg/kg, po; format: ADME, organism-based; conditions: in vivo, read-out: Vdss
Outline: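 Rats (n = 3) dosed iv at 1 mg/kg in 10% DMAC, 70% propylene glycol and deionized water, and orally at 5 mg/kg in 0.5% methylcellulose.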

[18] = Oral bioavailability in rat at 5 mg/kg; format: ADME, organism-based; conditions: in vivo
Outline: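 Rats (n = 3) were dosed at 1 mg/kg iv in 10% DMAC, 70% propylene glycol and deionized water, and at 5 mg/kg po in 0.5% methylcellulose.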

[19] = AUC (0 to infinity) in chimpanzee at 0.5 mg/kg, iv; format: ADME, organism-based, Pan troglodytes; set-up: time infinity, dose 0.5 mg/kg, route intravenous; conditions: plasma
Outline: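 Chimpanzee PK. Oral: 1 mg/kg in two alert animals, given as a 1 mg/mL suspension in 50–50 (v/v) 0.5% methylcellulose/Tang orange juice with 1% Tween-80. IV: 0.5 mg/kg in one animal in 10% DMAC, 70% propylene glycol and deionized water, infused over 10 min (0.2 mL/kg). EDTA blood was taken predose and at 2–96 h; iv sampling added 6, 15 and 30 min.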

Activity [2]: 80%
concentration at 0.5 h [11]: 412 nM
IC50 [12]: 6.1 nM
solubility [13]: 16 µg/mL (≈ 47 µM)
Vd [17]: 14.9 L/kg
bioavailability [18]: 40%
AUC(0-inf) [19]: 11.9 µM·h
SMILES: CC[C@@H](C)Nc1nc(C)nc2c(-c3ccc(OC)nc3C)c(C)nn12 [PEXACERFONT]
Activity (Canis familiaris [1]): 10 mmHg
Activity (Canis familiaris [3]): 3.3%
Activity (Canis familiaris [4]): 8.6%
Activity (Canis familiaris [5]): -12.5%
Activity (Rattus norvegicus [6]): 240 milliosmole
Activity (Canis familiaris [7]): -10.7%
Activity (Canis familiaris [8]): -57.5%
Activity (Canis familiaris [9]): -2.9%
Activity (Canis familiaris [10]): -2.5%
Activity (Rattus norvegicus [14]): 44%
Activity (Rattus norvegicus [15]): 85%
Time (Rattus norvegicus [16]): 162 s
